From PubChem BioAssay AID623971 (Broad Institute, 2012) come the findings set out here.

Where “and” joins values, the source holds several entries; their conditions need not be identical. Equal entries are not always repeated. Calls of active or inactive are those of the source.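 How the source made its calls: active means compounds lowering yeast growth whose fitted half-maximal concentration is at most twice the top tested dose; inconclusive means flat curve with moderate growth inhibition, or a poor curve fit; inactive means the rest.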

The term AC50 denotes the concentration giving half of the maximal activity seen.

In one experiment the test system is S. cerevisiae growth in glucose, OD600, 48 h. Kind of experiment: yeast growth reduction with glucose carbon source – OD600, powder samples, set 3, dose response (AID 623971).
Conditions: not given
The procedure, abridged: (§1)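 Material: S. cerevisiae yeast; buffer or medium: CSM growth medium supplemented with glucose; doses: test compounds transferred into wells by pin tool; incubation: 48 h at 30 °C without shaking; measured by: OD600 absorbance; controls: amphotericin B 10 µM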
Turning to `CC1/C=C/C=C\C=C\C=C\C=C\C=C\C=C\C(O[C@H]2OC(C)C(O)C(N)C2O)CC2OC(O)(CC(O)CC(O)C(O)CCC(O)CC(O)CC(=O)OC(C)C(C)C1O)CC(O)C2C(=O)O` (stereo partly drawn), the AC50 was 384 nM.

System in the next experiment: not listed separately
Described as above. As to conditions: S. cerevisiae growth in glucose, OD600, 48 h; at 3 µM (top of the series). The procedure, abridged: as §1
Regarding `CCOC(=O)N1C(=O)C2(CCCCC2)N(c2ccc(C#N)cc2)C1=S`, the activity change, negative = growth inhibition is -21.5% (inactive).

With `CCOC(=O)N1C(=O)C2(CCCCC2)N(c2ccccc2)C1=S`, the activity change, negative = growth inhibition was -11.6% (inactive).

For `CCOC(=O)N1C(=O)C2(CCCCC2)N(c2ccc(C)cc2)C1=S`, the activity change, negative = growth inhibition is -5.09% (inactive) and -19.8% (inactive).

Turning to `CCOC(=O)N1C(=O)C2(CCCCC2)N(c2ccc(Cl)cc2)C1=S`, the activity change, negative = growth inhibition was -15.5% (inactive).

Take `C/C=C/[C@@H]1[C@H]2C[C@@H](C)CC[C@@H]2C(C)=C[C@H]1C(=O)c1c(O)c(-c2ccc(O)cc2)c[nH]c1=O`: the activity change, negative = growth inhibition was -5.04% (inactive).

In the case of `CCOC(=O)N1C(=O)C2(CCCCC2)N(c2cccc(C)c2)C1=S`, the activity change, negative = growth inhibition is -4.85% (inactive).

Regarding `CCOC(=O)N1C(=O)C2(CCCCC2)N(c2ccc(F)cc2)C1=S`, the activity change, negative = growth inhibition is -4.53% (inactive).
